According to ChEMBL document CHEMBL4270576, “Discovery of a benzenesulfonamide-based dual inhibitor of microsomal prostaglandin E2 synthase-1 and 5-lipoxygenase that favorably modulates lipid mediator biosynthesis in inflammation” (Eur J Med Chem, 2018):
Active and inactive are the calls of the source. No cut-off for these calls is given here.

What was measured:
[1] = target: T1, Polyunsaturated fatty acid 5-lipoxygenase (Homo sapiens, UniProt P09917); assay: Inhibition of recombinant human 5-LO expressed in Escherichia coli BL21 (DE3) using arachidonic acid as substrate preincubated for 10 mins followed by CaCl2 and substrate addition measured after 10 mins by RP-HPLC analysis
T1 sequence (P09917 whole entry): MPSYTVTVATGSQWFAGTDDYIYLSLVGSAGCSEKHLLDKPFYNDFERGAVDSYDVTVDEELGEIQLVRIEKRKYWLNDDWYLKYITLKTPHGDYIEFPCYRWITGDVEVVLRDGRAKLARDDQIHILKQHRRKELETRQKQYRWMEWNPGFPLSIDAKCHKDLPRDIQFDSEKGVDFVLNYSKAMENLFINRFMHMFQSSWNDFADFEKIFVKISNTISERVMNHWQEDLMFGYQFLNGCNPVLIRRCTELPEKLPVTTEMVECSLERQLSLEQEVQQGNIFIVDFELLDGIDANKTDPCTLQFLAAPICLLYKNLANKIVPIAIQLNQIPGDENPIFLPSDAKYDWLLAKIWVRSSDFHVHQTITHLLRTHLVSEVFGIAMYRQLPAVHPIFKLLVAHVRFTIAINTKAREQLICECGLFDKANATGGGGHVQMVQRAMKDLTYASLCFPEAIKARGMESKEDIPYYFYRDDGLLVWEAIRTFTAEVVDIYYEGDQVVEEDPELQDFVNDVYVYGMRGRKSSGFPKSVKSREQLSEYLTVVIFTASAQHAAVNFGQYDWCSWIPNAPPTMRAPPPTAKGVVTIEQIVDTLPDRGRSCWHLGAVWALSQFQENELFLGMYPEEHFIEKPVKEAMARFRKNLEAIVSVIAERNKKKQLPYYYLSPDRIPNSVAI
Procedure, shortened: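 Human recombinant 5-LO from E. coli BL21(DE3), ATP-agarose semi-purified (0.5 µg/ml), pre-incubated with compound or 0.1% DMSO at 4 °C. It was pre-warmed 30 s at 37 °C, then started with 2 mM CaCl2 plus 20 µM AA. Stopped after 10 min with ice-cold methanol; products by RP-HPLC. Residual activity at 10 µM; IC50 from 4-5 concentrations; n=3-4.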

[2] = target: T1, Polyunsaturated fatty acid 5-lipoxygenase; assay: Inhibition of 5-LO in human neutrophils using arachidonic acid as substrate assessed as reduction in 5-LO product formation preincubated for 15 mins followed by substrate addition measured after 10 mins in presence of Ca2+ ionophore A23187 by HPLC analysis
Procedure, shortened: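 Human neutrophils (5 × 10^6 in 1 ml PBS with 1 mg/ml glucose) pre-incubated 15 min at 37 °C with compound or 0.1% DMSO, then activated with 1 mM CaCl2 and 2.5 µM A23187, with or without 20 µM AA; 5-LO products measured after 10 min. Residual activity at 10 µM; IC50 by nonlinear regression from 4-5 concentrations; mean ± SEM, n=3-4.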

[3] = target: T2, Polyunsaturated fatty acid lipoxygenase ALOX12 (Homo sapiens) (UniProt P18054); assay: Modulation of 12-LO-mediated 14-HDHA level in human M2 macrophages derived from IL4-polarized human monocyte derived macrophages at 3 uM preincubated for 15 mins followed by Escherichia coli (O6:K2:H1) challenge for 90 mins by LC-MS/MS analysis
T2 sequence (whole entry): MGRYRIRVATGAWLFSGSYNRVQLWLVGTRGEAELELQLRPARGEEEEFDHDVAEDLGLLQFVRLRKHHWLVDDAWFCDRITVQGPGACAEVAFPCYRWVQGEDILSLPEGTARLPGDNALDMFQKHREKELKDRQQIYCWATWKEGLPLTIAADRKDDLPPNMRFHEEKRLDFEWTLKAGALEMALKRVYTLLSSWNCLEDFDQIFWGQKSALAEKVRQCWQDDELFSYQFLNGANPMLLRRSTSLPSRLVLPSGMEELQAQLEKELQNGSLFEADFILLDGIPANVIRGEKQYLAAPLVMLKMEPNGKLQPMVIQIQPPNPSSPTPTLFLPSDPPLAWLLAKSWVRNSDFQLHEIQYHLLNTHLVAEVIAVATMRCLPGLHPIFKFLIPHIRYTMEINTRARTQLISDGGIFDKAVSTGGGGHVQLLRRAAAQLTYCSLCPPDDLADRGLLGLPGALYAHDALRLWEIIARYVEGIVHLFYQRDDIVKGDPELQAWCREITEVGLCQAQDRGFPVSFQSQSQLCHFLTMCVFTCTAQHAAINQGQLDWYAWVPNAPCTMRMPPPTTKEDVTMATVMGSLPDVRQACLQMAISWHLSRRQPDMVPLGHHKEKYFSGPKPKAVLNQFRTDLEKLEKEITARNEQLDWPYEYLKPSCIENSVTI
Procedure, shortened: (§1)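 Monocytes differentiated 6 days with M-CSF (20 ng/ml), then polarized 48 h with IL-4 20 ng/ml (M2). Cells (2 × 10^6) in PBS/1 mM CaCl2 pre-incubated 15 min at 37 °C with 3 µM compound or 0.1% DMSO, then challenged with E. coli O6:K2:H1 (1:50) for 90 min. Lipid mediators extracted by SPE with deuterated internal standards and quantified by UPLC-MS/MS as % of vehicle.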

[4] = target: Cyclooxygenase (Homo sapiens, UniProt P35354+P23219); assay: Modulation of COX1/2-mediated 11-HETE level in human M2 macrophages derived from IL4-polarized human monocyte derived macrophages at 3 uM preincubated for 15 mins followed by Escherichia coli (O6:K2:H1) challenge for 90 mins by LC-MS/MS analysis; assay type: ADME; conditions: 1.5 h; procedure, shortened: as §1
[5] = species on record: Homo sapiens; assay: Modulation of LO-mediated 5,15-DiHETE level in human M2 macrophages derived from IL4-polarized human monocyte derived macrophages at 3 uM preincubated for 15 mins followed by Escherichia coli (O6:K2:H1) challenge for 90 mins by LC-MS/MS analysis; procedure, shortened: as §1
[6] = species on record: Homo sapiens; assay: Modulation of LO-mediated AT-PD1 level in human M2 macrophages derived from IL4-polarized human monocyte derived macrophages at 3 uM preincubated for 15 mins followed by Escherichia coli (O6:K2:H1) challenge for 90 mins by LC-MS/MS analysis; procedure, shortened: as §1
[7] = test system: Mus musculus; assay: Antiinflammatory activity in CD-1 mouse assessed as reduction in zymosan-induced LTC4 formation in peritoneal cavity at 10 mg/kg, ip preincubated for 30 mins followed by zymosan addition measured after 30 mins by ELISA; assay type: functional, organism-based
Procedure, shortened: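 CD-1 male mice (6-8 weeks), n=6 per group, given 10 mg/kg i.p. in 2% DMSO/saline vehicle 30 min before i.p. zymosan (500 µL of 2 mg/mL suspension). Peritoneal cavity washed with 3 ml PBS 30 min after zymosan; LTC4 measured in exudate. One-way ANOVA with Bonferroni test.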

[8] = test system: Neutrophil; assay: Cytotoxicity against human neutrophils at 10 uM; assay type: cell-based
[9] = test system: Macrophage cell line; assay: Modulation of 13-HDHA level in human M2 macrophages derived from IL4-polarized human monocyte derived macrophages at 3 uM preincubated for 15 mins followed by Escherichia coli (O6:K2:H1) challenge for 90 mins by LC-MS/MS analysis; assay type: functional; procedure, shortened: as §1
[10] = target: T3, Polyunsaturated fatty acid 5-lipoxygenase (Homo sapiens) (UniProt P09917); assay: Ratio of IC50 for recombinant human 5-LO to IC50 for 5-LO in human neutrophils
T3 sequence (whole entry): T1 sequence (P09917 whole entry)

IC50 [1]: 2.3 µM
IC50 [2]: 0.4 µM
Activity [3]: 125%
Activity [4]: 106%
Activity [5]: 122%
Activity [6]: 106%
Ratio IC50 [10]: 8
SMILES: O=C(O)c1ccc(N(Cc2cccc(OCc3ccccc3)c2)S(=O)(=O)c2ccc(-c3ccccc3)cc2)cc1
Activity [7]: Active
Activity [8]: Non-Toxic
Activity [9]: 127%
